# Screening data deposited in PubChem BioAssay by Broad Institute.
# Shown are actives, neighbours in structure and some others; about 2.9% of the full set was active somewhere.
# DENV2 CPE: inhibitors of DENV2 cytopathic effect, primary screen, cell-based, plate reader, single concentration | 350,000 compounds, 1.7% hits | DENV2-infected cells, cytopathic effect rescue | CPE inhibition, % at 9.99 µM | AID 651640, 2012; in the data active = CPE inhibition above about 20%, passing the limit was not always enough; inconclusive = no clear call, values can overlap the other calls; tested in BHK-21 cells;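 note: 0% = median of neutral control wells and 100% = median of positive control wells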
# SIRT5 inh: SIRT5 desuccinylase inhibitors, primary screen, biochemical, fluorescence imaging, single point, set 5. Purified SirT5, succinyl-peptide AMC, trypsin-coupled fluorescence. inhibition, % at 15 µM. 330,000 compounds, 1.1% hits; in the data active = inhibition above about 15%; inconclusive = no clear call, values can overlap the other calls
# Target sequence (Q9NXA8 whole entry, looked up): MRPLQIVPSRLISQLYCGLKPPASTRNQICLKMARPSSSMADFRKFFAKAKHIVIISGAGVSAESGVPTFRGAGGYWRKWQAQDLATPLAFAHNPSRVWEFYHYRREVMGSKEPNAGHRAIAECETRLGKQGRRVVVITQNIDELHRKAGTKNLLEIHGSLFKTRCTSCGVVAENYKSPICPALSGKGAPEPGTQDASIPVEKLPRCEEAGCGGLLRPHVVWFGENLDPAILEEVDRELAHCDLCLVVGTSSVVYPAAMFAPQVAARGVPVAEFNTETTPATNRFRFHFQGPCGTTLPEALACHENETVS
# E-sel inducer: E-selectin induction in HUVECs, primary screen, imaging, HUVEC, immunofluorescence imaging, single point | 260,000 compounds, 0.37% hits | AID 686992, 2013 | normalized: neutral wells 0, TNF-alpha wells 100 | activation, % at 7.58 µM;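 active = mean E-selectin-positive cell signal at least 10% of the positive control, reached in at least 60% of replicates, without over 20% cell loss; inconclusive = no rule given, readout overlaps actives, possibly toxicity-flagged; inactive = the rest, including those meeting only one limit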
#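 Material: HUVEC primary endothelial cells; Amount: 3,000 cells per well; Dosing: single concentration; Medium: EGM-2 growth medium on 0.1% gelatin-coated wells; Read-out basis: percent E-selectin-positive cells; Signal: immunofluorescence imaging; Control set: TNF-alpha, DMSO.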
# An asterisk follows results filed as active; ? = inconclusive; / = no result given.
SMILES,DENV2 CPE,SIRT5 inh,E-sel inducer
Cc1cc(N)ccc1-c1cc2ccccc2oc1=O,-3.0,3.0,3.8
O=C1CNC[C@H]2[C@H](c3ccc(-c4ccccc4F)cc3)[C@@H](CO)N12,37.0*,-1.8,-0.1
CCS(=O)(=O)Nc1ccc2c(c1)C(=O)N(C)[C@@H]1CC[C@H](CC(=O)NC3CCCCC3)O[C@H]1CO2,76.3*,-5.3,-0.2
Cc1ccc(S(=O)(=O)Nc2ccc3c(c2)C(=O)N([C@H](C)CO)C[C@@H](C)[C@@H](CN(C)S(=O)(=O)c2cn(C)cn2)OCCCC[C@H](C)O3)cc1,34.0*,0.7,0.2
CCc1cccc(CC)c1NC(=S)NCc1ccc2c(c1)OCO2,/,/,0.2
C[C@H]1CCCCO[C@H](CN(C)C(=O)Nc2ccc(F)cc2)[C@@H](C)CN([C@@H](C)CO)C(=O)c2cc(NC(=O)c3ccncc3)ccc2O1,0.3,-1.6,-0.2
C[C@@H]1CCCCO[C@@H](CN(C)CC2CCCCC2)[C@@H](C)CN([C@@H](C)CO)C(=O)c2cc(NC(=O)CCC(F)(F)F)ccc2O1,29.9*,/,0.0
CO[C@H](CN(C)Cc1nccs1)[C@@H](C)CN([C@@H](C)CO)S(=O)(=O)c1ccc(C)cc1,6.8,19.3*,-0.2
CCOc1ccc2oc(C(=O)NCC3CCCO3)c(C)c2c1 (centres undefined),64.2*,-7.7,/
CCC(=O)N1CCCCN2[C@H](CO)[C@H](c3ccc(C#Cc4cccnc4)cc3)[C@@H]2C1,-5.4,2.6,0.0
COc1cccc(-c2ccc([C@H]3[C@@H](CO)N(C(=O)Cc4ccccc4)[C@H]3C#N)cc2)c1,?,2.0,-0.5
COc1ccc(NC(=O)Nc2ccc3c(c2)CC(=O)N([C@@H](C)CO)C[C@@H](C)[C@H](CN(C)Cc2ccc(Oc4ccccc4)cc2)O3)cc1,1.8,-2.6,-0.1
Cc1ccc(S(=O)(=O)Nc2ccc3c(c2)C(=O)N([C@@H](C)CO)C[C@H](C)[C@H](CN(C)C(=O)NC(C)C)O3)cc1,31.9*,/,0.4
Cc1ccc(/C=C2/C(=N)N3N=C(CC(=O)N4CCCC4)SC3=NC2=O)o1,9.2,6.4,/
Cc1cc(C)cc(NC(=O)N2CCCN(c3ncccc3[N+](=O)[O-])CC2)c1,-1.6,-4.0,0.1
CCS(=O)(=O)Nc1ccc2c(c1)C(=O)N(C)[C@H]1CC[C@H](CC(=O)NC3CCCCC3)O[C@H]1CO2,11.6,-2.2,-0.3
Cc1cc(C(=O)Nc2ccc(Cl)cc2)n(-c2ccccc2)n1,4.0,-4.1,41.1*
CCC(=O)Nc1ccc2c(c1)C(=O)N(C)C[C@@H](OC)[C@@H](C)CN(C(=O)COC)[C@H](C)CO2,21.8*,/,0.0
COc1cccc(NC(=O)N2CC(=O)N3[C@@H](CO)[C@H](c4ccc(C#CCC5CCCC5)cc4)[C@@H]3C2)c1,-7.3,20.4*,2.5
Cc1ccc(-c2noc(CN(C(=O)c3ccc4c(c3)OCO4)C(C)C)n2)cc1,0.3,-2.2,/
COc1cc(CC(C#N)(CO)c2nc3ccccc3[nH]2)ccc1OC(F)F (centres undefined),47.3*,-1.4,/
CCN(C(=S)Nc1ccc(C(C)=O)cc1)C1CCCCC1,/,20.6*,0.8
O=C1CN(S(=O)(=O)c2cccc(F)c2)C[C@@H]2[C@H](c3ccc(-c4ccc(F)cc4)cc3)[C@H](CO)N12,-3.3,-7.6,0.1
CC(C)C#Cc1ccc([C@H]2[C@H]3CN(CC4CC4)CCCCN3[C@H]2CO)cc1,7.4,0.4,-0.7
CN(C(=O)CSc1nc(-c2ccccc2)c(-c2ccccc2)o1)C1CCS(=O)(=O)C1 (centres undefined),-0.4,-2.6,-0.2
SMILES,DENV2 CPE,SIRT5 inh,E-sel inducer
COc1cccc(C(=O)NCCCNc2nc3cc(C)cc(C)c3cc2C#N)c1,-6.6,-7.3,-1.1
CC(C)NC(=O)Nc1ccc2c(c1)C(=O)N([C@@H](C)CO)C[C@@H](C)[C@H](CN(C)Cc1ccccc1)O2,-7.6,-6.9,-0.1
CN(C)C(=O)C[C@H]1CC[C@H]2[C@@H](COC[C@H](O)CN2CC2CCCC2)O1,48.0*,-0.6,0.1
Cc1ccc(S(=O)(=O)CC(=O)Nc2nccs2)cc1,-4.3,-1.6,/
CN(C(=O)c1ccc(OC2CCN(CCc3ccccc3)CC2)cc1)C1CCOCC1,/,-3.2,0.3
CCCNC(=O)Nc1ccc2c(c1)C(=O)N(C)C[C@H](OC)[C@H](C)CN(C)[C@@H](C)CO2,101.4*,-0.5,0.0
COc1cc2ccccc2cc1C(=O)NC1CCC(C)CC1 (centres undefined),2.8,-1.2,0.2
C[C@@H]1CCCCO[C@@H](CN(C)C(=O)Nc2ccc(C(F)(F)F)cc2)[C@H](C)CN([C@@H](C)CO)C(=O)c2cc(NC(=O)c3ccncc3)ccc2O1,75.9*,4.1,-0.1
CC(=O)c1nn(-c2ccc(Cl)cc2)cc1C(=O)c1ccc(C)cc1,?,-2.5,-0.1
O=C(C1CCOCC1)N1C[C@@H]2N[C@H](C1)C2c1ccc(-c2ccccc2F)cc1 (some centres undefined),-5.5,/,0.2
Cc1ccc(S(=O)(=O)Nc2ccc3c(c2)C(=O)N([C@@H](C)CO)C[C@H](C)[C@@H](CN(C)S(=O)(=O)c2ccc(Cl)cc2)OCCCC[C@H](C)O3)cc1,6.2,/,-0.1
CN1C(=O)c2cc(NS(=O)(=O)c3cccc(F)c3)ccc2OC[C@H]2O[C@H](CC(=O)N3CCc4ccccc4C3)CC[C@@H]21,-3.3,/,-0.3
COc1ccc2c(c1)c(CC(=O)OCC(N)=O)c(C)n2C(=O)c1ccc(Cl)cc1,5.5,-7.8,/
Cc1cc(C(=O)O/N=C(\N)c2ccc(C(C)(C)C)cc2)no1,65.2*,/,-0.1
COc1ccc(-c2cc(=O)oc3cc(OCC(=O)Nc4ccccn4)ccc23)cc1,7.4,-1.8,1.8
CN(C(=O)/C=C/c1ccc([N+](=O)[O-])s1)c1ccccc1,3.2,-4.5,/
O=[N+]([O-])c1ccc(S(=O)Cc2ccccc2)c([N+](=O)[O-])c1 (centres undefined),0.3,-2.7,0.1
CCC(=O)N1CC[C@@H]2[C@H]1c1cc(-c3cccc(C#N)c3)ccc1N[C@@H]2CO,-3.4,/,0.3
Cc1noc(C)c1NC(=O)Nc1ccc2c(c1)CC(=O)N([C@H](C)CO)C[C@@H](C)[C@H](CN(C)S(=O)(=O)c1cn(C)cn1)O2,4.9,/,0.0
CN(C)C(=O)C[C@@H]1CC[C@H]2[C@@H](COC[C@@H](O)CN2CC2CCCC2)O1,-2.0,1.9,0.3
COc1ccccc1NC(=O)Nc1ccc2c(c1)C(=O)N(C)C[C@H](OC)[C@H](C)CN[C@@H](C)CO2,-9.7,22.0*,0.0
CCOc1ccc2oc(C(=O)OC(C(=O)NC(N)=O)C(C)C)c(C)c2c1 (centres undefined),7.0,-5.4,-0.5
CC(C)CC#Cc1ccc2c(c1)O[C@H](CN(C)S(=O)(=O)c1cccc(F)c1)[C@H](C)CN([C@H](C)CO)S2(=O)=O,22.4*,20.7*,-0.4
Cc1ccc(C(OCC(O)CN2CCCCC2)c2ccccc2)cc1 (centres undefined),?,-1.9,0.0
C[C@@H]1CN([C@@H](C)CO)C(=O)c2cc(N(C)C)ccc2O[C@H]1CN(C)S(=O)(=O)c1ccccc1,78.5*,0.5,-5.5
Cc1ccc(S(=O)(=O)N(C)C[C@@H]2OCCCC[C@H](C)Oc3ccc(NS(=O)(=O)c4cccs4)cc3C(=O)N([C@H](C)CO)C[C@@H]2C)cc1,?,6.2,/
